Data taken from ChEMBL document CHEMBL4049407, “Positional Scanning Identifies the Molecular Determinants of a High Affinity Multi-Leucine Inhibitor for Furin and PACE4” (J Med Chem, 2017).
Square brackets hold non-standard residues; d marks the D form. Peptide text beside a SMILES is read from it. * marks the point of attachment. FITC = O=C1OC2(c3ccc(O)cc3Oc3cc(O)ccc32)c2ccc(NC(=S)*)cc21; NH(4-amidinobenzyl) = N=C(N)c1ccc(CN*)cc1; βAla = NCCC(=O)O

Key:
[1] = tested on: LNCaP; test: Antiproliferative activity against human LNCAP cells assessed as reduction in metabolic activity after 72 hrs by MTT assay; type: functional, cell-based
In short: (§1)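 Cells kept at 37°C, 5% CO2 in RPMI 1640 (DU145 with 5% FBS, 1500 cells/well; LNCaP with 10% FBS, 2500 cells/well) on poly-L-lysine coated plates. Peptides added 24 h after plating in fresh serum medium at 0, 1, 10, 25, 50, 75, 100, 250 µM for 72 h. MTT 1 mg/mL final for 4 h; formazan dissolved in 2-propanol HCl. Signal normalised to water vehicle; IC50 from dose-response curves.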

[2] = tested on: DU-145; test: Antiproliferative activity against human DU145 cells assessed as reduction in metabolic activity after 72 hrs by MTT assay; type: functional, cell-based; settings: DU-145, 72 h; in short: as §1
[3] = target: Furin (Homo sapiens, UniProt P09958); test: Inhibition of recombinant human furin expressed in drosophila S2 cells using pyrGlu-Arg-Thr-Lys-Arg-7-amido-4-methylcoumarin as substrate after 60 mins by spectrofluorometry method; type: cell-based
In short: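 Human recombinant purified furin at 2 units/100 µL (0.54 nM), in 100 mM HEPES pH 7.5, 1 mM CaCl2, 1 mM β-mercaptoethanol, 1.8 mg/mL BSA. His-containing peptides run instead in 20 mM BisTris pH 6.5 with the same additives. Substrate 100 µM, KM 5.04 µM. Inhibitor 1 nM to 10 µM; 60 min at 37°C. Fluorescence ex 370 / em 460 nm. Ki by Morrison equation; triplicate experiments, mean ± SD.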

[4] = species: Homo sapiens; test: Selectivity index, ratio of Ki for recombinant human furin expressed in drosophila S2 cells to Ki for recombinant human PACE4 expressed in drosophila S2 cells; type: cell-based
In short: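 Ratio Ki(furin)/Ki(PACE4). […] PACE4 buffer was BisTris pH 6.5; furin buffer was HEPES pH 7.5, or BisTris pH 6.5 for His peptides. Ki fitted by Morrison equation from three independent experiments.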

[5] = target: T1, Proprotein convertase subtilisin/kexin type 6 (Homo sapiens, UniProt P29122); test: Inhibition of recombinant human PACE4 expressed in drosophila S2 cells using pyrGlu-Arg-Thr-Lys-Arg-7-amido-4-methylcoumarin as substrate after 60 mins by spectrofluorometry method; type: cell-based
T1 sequence (P29122 whole entry): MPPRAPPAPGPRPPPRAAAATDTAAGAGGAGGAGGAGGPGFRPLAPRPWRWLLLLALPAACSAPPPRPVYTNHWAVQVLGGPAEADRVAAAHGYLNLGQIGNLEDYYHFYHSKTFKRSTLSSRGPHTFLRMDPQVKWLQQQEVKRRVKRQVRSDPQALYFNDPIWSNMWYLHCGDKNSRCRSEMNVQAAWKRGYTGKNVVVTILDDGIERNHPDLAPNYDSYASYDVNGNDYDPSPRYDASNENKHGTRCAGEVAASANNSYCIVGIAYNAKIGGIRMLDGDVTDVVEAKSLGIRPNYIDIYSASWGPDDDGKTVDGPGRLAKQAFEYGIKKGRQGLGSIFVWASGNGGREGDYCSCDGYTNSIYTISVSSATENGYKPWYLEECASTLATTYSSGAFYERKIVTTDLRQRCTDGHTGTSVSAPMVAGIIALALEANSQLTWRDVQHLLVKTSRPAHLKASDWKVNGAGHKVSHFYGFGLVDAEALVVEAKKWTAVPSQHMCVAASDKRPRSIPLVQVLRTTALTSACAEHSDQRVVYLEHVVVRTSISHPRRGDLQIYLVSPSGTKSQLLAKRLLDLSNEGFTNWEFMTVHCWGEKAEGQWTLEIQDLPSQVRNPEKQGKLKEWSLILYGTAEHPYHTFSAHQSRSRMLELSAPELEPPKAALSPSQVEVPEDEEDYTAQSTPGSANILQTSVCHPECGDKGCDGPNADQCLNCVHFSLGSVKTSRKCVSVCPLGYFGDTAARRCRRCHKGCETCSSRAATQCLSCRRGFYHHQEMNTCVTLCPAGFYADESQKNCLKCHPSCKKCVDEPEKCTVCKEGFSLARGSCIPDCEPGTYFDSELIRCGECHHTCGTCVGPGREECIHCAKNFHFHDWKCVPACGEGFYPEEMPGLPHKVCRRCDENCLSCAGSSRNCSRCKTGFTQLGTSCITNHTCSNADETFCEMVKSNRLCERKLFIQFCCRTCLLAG
In short: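 Human recombinant purified PACE4 at 2 units/100 µL (20.18 nM), in 20 mM BisTris pH 6.5, 1 mM CaCl2, 1.8 mg/mL BSA. Substrate 100 µM, KM 4.035 µM. Inhibitor 1 nM to 10 µM; 60 min at 37°C. Fluorescence ex 370 / em 460 nm. Ki by Morrison tight-binding equation; three independent experiments, mean ± SD.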

[6] = Drug uptake in human DU145 cells assessed as geometric mean fluorescence intensity after 1 hr by propidium iodine-staining based FACS analysis; type: ADME, cell-based; settings: du-145, 1 h
In short: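 DU145 cells exposed 1 h to FITC-labelled peptide (10 µM) in serum-free RPMI, detached with trypsin:EDTA and pelleted, with no trypsin wash. Dead cells excluded by 2 min propidium iodide (10 µg/mL). Flow cytometry read 10 000 events/sample, and uptake was given as geometric mean fluorescence.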

[7] = Drug uptake in human DU145 cells assessed as geometric mean fluorescence intensity preincubated for 1 hr followed by trypsin washout for 5 mins by propidium iodine-staining based FACS analysis; type: ADME, cell-based; settings: du-145, 5 min
In short: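 DU145 cells given FITC-labelled peptide (10 µM) for 1 h in serum-free RPMI, harvested by trypsin:EDTA, then washed twice with 0.05% trypsin for 5 min at 37 °C to strip membrane-bound peptide. Propidium iodide (10 µg/mL, 2 min) excluded damaged cells. 10 000 events/sample were read by flow cytometry as geometric mean fluorescence.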

Chain of Furin (P09958 whole entry): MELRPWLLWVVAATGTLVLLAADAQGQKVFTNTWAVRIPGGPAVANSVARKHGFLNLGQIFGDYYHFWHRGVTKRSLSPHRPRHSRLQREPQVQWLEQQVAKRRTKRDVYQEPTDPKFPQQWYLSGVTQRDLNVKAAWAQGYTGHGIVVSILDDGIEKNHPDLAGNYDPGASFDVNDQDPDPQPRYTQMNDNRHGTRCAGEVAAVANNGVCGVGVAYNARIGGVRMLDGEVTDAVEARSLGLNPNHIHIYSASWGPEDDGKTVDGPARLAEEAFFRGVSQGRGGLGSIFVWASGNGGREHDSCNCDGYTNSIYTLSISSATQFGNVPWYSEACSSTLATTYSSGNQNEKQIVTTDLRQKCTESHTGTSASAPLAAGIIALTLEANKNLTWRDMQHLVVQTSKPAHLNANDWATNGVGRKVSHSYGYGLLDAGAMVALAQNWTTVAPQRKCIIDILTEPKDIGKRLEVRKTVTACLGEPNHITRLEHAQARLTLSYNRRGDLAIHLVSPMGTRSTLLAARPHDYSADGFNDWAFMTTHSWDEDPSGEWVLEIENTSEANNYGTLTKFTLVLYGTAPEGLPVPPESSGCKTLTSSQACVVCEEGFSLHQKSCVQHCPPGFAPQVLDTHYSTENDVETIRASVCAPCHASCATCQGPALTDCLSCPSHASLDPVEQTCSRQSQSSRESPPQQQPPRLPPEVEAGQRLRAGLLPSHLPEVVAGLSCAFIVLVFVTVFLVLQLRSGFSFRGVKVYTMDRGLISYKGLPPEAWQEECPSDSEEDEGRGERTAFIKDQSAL

## CC(=O)N[C@H](C(=O)N[C@@H](CC(C)C)C(=O)N[C@@H](CC(C)C)C(=O)N[C@@H](CC(C)C)C(=O)N[C@@H](CCCNC(=N)N)C(=O)N[C@H](C(=O)N[C@@H](CCCCN)C(=O)NCc1ccc(C(=N)N)cc1)C(C)C)C(C)C (Ac-VLLLRVK-{NH(4-amidinobenzyl)})
[1]
  IC50: 70 µM
[2]
  IC50: 75 µM
[3]
  Ki: 4 nM
[4]
  Ratio Ki: 0.8
[5]
  Ki: 5 nM

## CC(=O)N[C@@H](Cc1c[nH]c2ccccc12)C(=O)N[C@@H](CC(C)C)C(=O)N[C@@H](CC(C)C)C(=O)N[C@@H](CC(C)C)C(=O)N[C@@H](CCCNC(=N)N)C(=O)N[C@H](C(=O)N[C@@H](CCCCN)C(=O)NCc1ccc(C(=N)N)cc1)C(C)C (Ac-WLLLRVK-{NH(4-amidinobenzyl)})
[1]
  IC50: 39 µM
[2]
  IC50: 23 µM
[3]
  Ki: 6 nM
[4]
  Ratio Ki: 0.7
[5]
  Ki: 9 nM

## CC(=O)N[C@@H](Cc1ccc(O)cc1)C(=O)N[C@@H](CC(C)C)C(=O)N[C@@H](CC(C)C)C(=O)N[C@@H](CC(C)C)C(=O)N[C@@H](CCCNC(=N)N)C(=O)N[C@H](C(=O)N[C@@H](CCCCN)C(=O)NCc1ccc(C(=N)N)cc1)C(C)C (Ac-YLLLRVK-{NH(4-amidinobenzyl)})
[1]
  IC50: 160 µM
[2]
  IC50: 23 µM
[3]
  Ki: 4 nM
[4]
  Ratio Ki: 0.6
[5]
  Ki: 6.2 nM

## CC(=O)N[C@H](CC(C)C)C(=O)N[C@@H](CC(C)C)C(=O)N[C@@H](CC(C)C)C(=O)N[C@@H](CC(C)C)C(=O)N[C@@H](CCCNC(=N)N)C(=O)N[C@H](C(=O)N[C@@H](CCCCN)C(=O)NCc1ccc(C(=N)N)cc1)C(C)C (Ac-[dL]LLLRVK-{NH(4-amidinobenzyl)})
[1]
  IC50: 40 µM
[2]
  IC50: 25 µM
[3]
  Ki: 9.8 nM
[4]
  Ratio Ki: 2
[5]
  Ki: 4.9 nM

## CC[C@H](C)[C@H](NC(=O)[C@H](CC(C)C)NC(=O)[C@H](CC(C)C)NC(=O)[C@H](CC(C)C)NC(=O)CCNC(=S)Nc1ccc2c(c1)C(=O)OC21c2ccc(O)cc2Oc2cc(O)ccc21)C(=O)N[C@@H](CCCNC(=N)N)C(=O)N[C@H](C(=O)N[C@@H](CCCCN)C(=O)NCc1ccc(C(=N)N)cc1)C(C)C ({FITC-βAla}-LLLIRVK-{NH(4-amidinobenzyl)})
[6]
  Flu intensity: 87.66
[7]
  Flu intensity: 99.26

## CC(C)C[C@H](NC(=O)CCNC(=S)Nc1ccc2c(c1)C(=O)OC21c2ccc(O)cc2Oc2cc(O)ccc21)C(=O)N[C@@H](CC(C)C)C(=O)N[C@@H](CC(C)C)C(=O)N[C@@H](CC(C)C)C(=O)N[C@@H](CCCNC(=N)N)C(=O)N[C@H](C(=O)N[C@@H](CCCCN)C(=O)NCc1ccc(C(=N)N)cc1)C(C)C ({FITC-βAla}-LLLLRVK-{NH(4-amidinobenzyl)})
[6]
  Flu intensity: 46.61
[7]
  Flu intensity: 47.45

## CC(C)C[C@H](NC(=O)CCNC(=S)Nc1ccc2c(c1)C(=O)OC21c2ccc(O)cc2Oc2cc(O)ccc21)C(=O)N[C@@H](CC(C)C)C(=O)N[C@@H](CC(C)C)C(=O)N[C@@H](CCCNC(=N)N)C(=O)N[C@@H](CCCNC(=N)N)C(=O)N[C@H](C(=O)N[C@@H](CCCCN)C(=O)NCc1ccc(C(=N)N)cc1)C(C)C ({FITC-βAla}-LLLRRVK-{NH(4-amidinobenzyl)})
[6]
  Flu intensity: 12.6
[7]
  Flu intensity: 2.73
